Experimental data as given in publication PMC5708134 (Chemical research in toxicology, 2017).
Values joined by “and” are separate entries in the source; they are usually repeats but may differ in a detail not shown here. Equal values may be shown once. “Also recorded” adds a separate entry of the source. Blank lines part the entries; values can stand above or below the compound they belong to.

What was measured:
Format in all cases: biochemical
recombinant human DCXR [1] = molecular target: T1, recombinant human DCXR (Homo sapiens, UniProt Q7Z4W1); assay: Chemical redox cycling by DCXR; conditions: for EC50: EC50, half maximal concentration of quinones activating H2O2 production by redox cycling with DCXR, 5 μg/ml recombinant DCXR and 200 μM NADH; for Km / kcat: redox cycling
T1 sequence (Q7Z4W1 whole entry): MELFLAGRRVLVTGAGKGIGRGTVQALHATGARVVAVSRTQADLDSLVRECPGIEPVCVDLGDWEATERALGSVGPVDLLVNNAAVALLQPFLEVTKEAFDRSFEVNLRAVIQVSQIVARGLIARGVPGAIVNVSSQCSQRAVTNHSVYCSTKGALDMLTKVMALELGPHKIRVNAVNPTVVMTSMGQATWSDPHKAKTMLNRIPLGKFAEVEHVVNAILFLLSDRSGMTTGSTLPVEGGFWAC

recombinant human DCXR [2] = molecular target: T1, recombinant human DCXR; assay: Inhibition of diacetyl reduction by DCXR
Procedure, shortened: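 Human DCXR, His-tagged, expressed in E. coli BL21(DE3) with 0.5 mM IPTG (4 h, 37 °C), Ni-NTA purified. 100 μL mixes: 600 μM NADH, 2 mM diacetyl, 1–2 μg DCXR, plus quinone inhibitor. Acetoin formed was quantified by HPLC against a standard calibration curve. Inhibition type and Ki were derived from kinetic analysis.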

recombinant human DCXR [3] = molecular target: T1, recombinant human DCXR; assay: L-xylulose reduction by recombinant DCXR, substrate kinetics; conditions: for Km / kcat: pH 7.0
Procedure, shortened: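 Enzyme: recombinant His-tagged human DCXR from E. coli BL21(DE3), Ni-NTA purified. Reduction was assayed in 100 mM phosphate buffer pH 7.0 and started by adding enzyme. Initial rates of NADPH oxidation were read at 340 nm in a microplate reader. Rates were converted using NAD(P)H calibration curves made in the reaction mix.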

recombinant human DCXR [4] = molecular target: T1, recombinant human DCXR; assay: Inhibition of quinone redox cycling by DCXR; conditions: for Type of inhibition: inhibition of redox cycling with 9,10-phenanthrenequinone
Procedure, shortened: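 Assay for redox cycling by His-tagged human DCXR (E. coli-expressed, Ni-NTA purified). Superoxide was measured as acetylated cytochrome c reduction at 550 nm. 100 μL mixes: 50 mM potassium phosphate pH 7.8, 50 μM acetylated cytochrome c, 0.2 mM NADPH, 20 μM 9,10-phenanthrenequinone, 1.2 or 1.6 μg DCXR, varied inhibitor. Competitive Ki was taken from Lineweaver–Burk plots.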

recombinant human DCXR [5] = molecular target: T1, recombinant human DCXR; assay: Xylitol dehydrogenation
Procedure, shortened: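 Recombinant His-tagged human DCXR (E. coli-expressed, Ni-NTA purified) oxidized xylitol in 0.1 mL reactions: 100 mM glycine buffer pH 9.5, 3 mM MgCl2, NADP+ and xylitol. Reactions were started by adding enzyme. NADPH formation was followed as the absorbance change at 340 nm in a microplate reader.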

recombinant human DCXR [6] = molecular target: T1, recombinant human DCXR; assay: Diacetyl reduction by recombinant DCXR
recombinant human DCXR [7] = molecular target: T1, recombinant human DCXR; assay: Oxygen consumption during DCXR redox cycling; conditions: 600 μM NADH, 20 μM 9,10-phenanthrenequinone
Procedure, shortened: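 Clark-type oxygen electrode measurements used 16 μg recombinant human DCXR per 0.8 mL reaction. NADH and 9,10-phenanthrenequinone were run first to set a stable baseline, then DCXR was added to start the reaction. Diacetyl was added either after DCXR or at time zero (pretreatment). Short-chain fatty acids were added at set time points during cycling.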

[8] = Ki, inhibition of diacetyl reduction
[9] = inhibition of diacetyl reduction
[10] = quinone varied, 200 μM NADPH fixed
[11] = xylulose varied, 0.6 mM NADPH fixed
[12] = NADPH varied, 2 mM diacetyl fixed, pH 7.0
[13] = NADPH varied, 6 mM xylulose fixed
[14] = NADPH varied, 20 μM 9,10-PQ fixed

- IC50 (recombinant human DCXR [2]): 950 µM
- IC50 (recombinant human DCXR [4]): 6800 µM
- Effect on oxygen consumption during redox cycling (recombinant human DCXR [7]; butyric acid 10 mM): Inhibition of oxygen consumption
Structure (SMILES): CCCC(=O)O [butyric acid]

- kcat (recombinant human DCXR [6]; diacetyl varied, 200 μM NADPH fixed, pH 7.0): 5.80 S^−1
- Ki (recombinant human DCXR [4]): 190 µM
- Type of inhibition (recombinant human DCXR [4]; listed as Diacetyl): competitive
- inhibition at 5000 µM (recombinant human DCXR [4]; read-out: Inhibition of menadione-stimulated superoxide anion formation): ~75%
- Effect on oxygen consumption during redox cycling (recombinant human DCXR [7]; diacetyl 5 mM): Inhibition of oxygen consumption
Structure (SMILES): CC(=O)C(C)=O [diacetyl, 2,3-butanedione]
- Type of inhibition (recombinant human DCXR [4]): competitive inhibitors; also recorded: competitive type inhibition

- IC50 (recombinant human DCXR [2]): 19900 µM
- IC50 (recombinant human DCXR [4]): 25100 µM
Structure (SMILES): CCCCCCC(=O)O [heptanoic acid]

- IC50 (recombinant human DCXR [2]): 4400 µM
- IC50 (recombinant human DCXR [4]): 28400 µM
Structure (SMILES): CCCCC(=O)O [pentanoic acid]

More lines, now with the values behind:

Structure (SMILES): O=C1C=Cc2ccccc2C1=O [1,2-naphthoquinone]
- EC50 (recombinant human DCXR [1]): 1.5 µM
- IC50 (recombinant human DCXR [2]): 2.9 µM
- Ki (recombinant human DCXR [2]; [8]): 1.4 µM and 1.35 µM
- Type of inhibition (recombinant human DCXR [2]; [9]): competitive

Structure (SMILES): O=C1C=CC(=O)c2ccccc21 [1,4-naphthoquinone]
- EC50 (recombinant human DCXR [1]): 5.4 µM
- Km (recombinant human DCXR [1]; [10]): 10.8 µM
- kcat (recombinant human DCXR [1]; [10]): 0.0283 s⁻¹
- IC50 (recombinant human DCXR [2]): 11.8 µM
- Ki (recombinant human DCXR [2]): 5.4 µM
- Type of inhibition (recombinant human DCXR [2]; [9]): competitive

Structure (SMILES): O=C1C(=O)c2ccccc2-c2ccccc21 [9,10-phenanthrenequinone]
- EC50 (recombinant human DCXR [1]): 1.7 µM
- IC50 (recombinant human DCXR [2]): 9.3 µM
- Ki (recombinant human DCXR [2]; [8]): 4.3 µM and 4.27 µM
- Type of inhibition (recombinant human DCXR [2]; [9]): competitive

Structure (SMILES): O=C(CO)[C@H](O)[C@@H](O)CO [L-xylulose]
- Vmax (recombinant human DCXR [3]; reduction of L-xylulose using NADPH as the cofactor): 33.8 µM/min
- Km (recombinant human DCXR [3]; [11]): 503 µM
- kcat (recombinant human DCXR [3]; [11]): 1.09 S^−1
- Type of inhibition (recombinant human DCXR [4]): competitive inhibitors; also recorded: competitive type inhibition
- Type of inhibition (recombinant human DCXR [4]; listed as Xylulose): competitive

Structure (SMILES): NC(=O)c1ccc[n+]([C@@H]2O[C@H](COP(=O)([O-])OP(=O)(O)OC[C@H]3O[C@@H](n4cnc5c(N)ncnc54)[C@H](OP(=O)(O)O)[C@@H]3O)[C@@H](O)[C@H]2O)c1 [NADP(+)]
- kcat (recombinant human DCXR [5]; NADP(+) varied, 200 mM xylitol fixed): 1.7 S^−1
- Km (recombinant human DCXR [5]; NADP(+) varied, 200 mM xylitol fixed, 100 mM glycine buffer with 3 mM MgCl2): 110 µM
- Vmax (recombinant human DCXR [5]; oxidation of xylitol using NADP+ as the cofactor): 70.9 µM/min

Structure (SMILES): NC(=O)C1=CN([C@@H]2O[C@H](COP(=O)(O)OP(=O)(O)OC[C@H]3O[C@@H](n4cnc5c(N)ncnc54)[C@H](OP(=O)(O)O)[C@@H]3O)[C@@H](O)[C@H]2O)C=CC1 [NADPH]
- Vmax (recombinant human DCXR [6]; NADPH at fixed concentration of diacetyl): 30.9 µM/min
- Km (recombinant human DCXR [6]; [12]): 90 µM
- kcat (recombinant human DCXR [6]; [12]): 1.6 S^−1 and 1.60 S^−1
- Km (recombinant human DCXR [3]; [13]): 24 µM
- kcat (recombinant human DCXR [3]; [13]): 1.55 S^−1
- Km (recombinant human DCXR [1]; [14]): 31 µM
- kcat (recombinant human DCXR [1]; [14]): 0.115 s⁻¹

Structure (SMILES): CCCCCC(=O)O [hexanoic acid]
- IC50 (recombinant human DCXR [2]): 6100 µM
- IC50 (recombinant human DCXR [4]): 36000 µM
- Effect on oxygen consumption during redox cycling (recombinant human DCXR [7]; hexanoic acid 50 mM): Inhibition of oxygen consumption

Structure (SMILES): CC1=CC(=O)c2ccccc2C1=O [menadione, 2-methyl-1,4-naphthoquinone]
- IC50 (recombinant human DCXR [2]): 52.8 µM
- Ki (recombinant human DCXR [2]): 24.3 µM
- Type of inhibition (recombinant human DCXR [2]; [9]): competitive type of inhibition
- inhibition at 300 µM (recombinant human DCXR [2]; read-out: Inhibition of DCXR mediated reduction of diacetyl): > 90%
